Sampled rows, rich in hits. Any-hit rate of the full collection: about 1.9%.
HCV core dimer: blocks dimerization of HCV core protein; inhibition, % at 5 µM; hit rate 0.33% among 300,000; AID 1899; TR-FRET GST/Flag-core106 dimerization, 1536-well;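 active = inhibition above the mean of all tested compounds plus 3 SD, set per screening campaign, cut at about 45% in these data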
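test system = GST/Flag-tagged HCV core106 proteins | probe or stimulus = Eu donor and XL665 acceptor anti-tag antibodies | times = compound-protein-antibody incubation 4 h at 22.5 °C | signal = TR-FRET, excitation 340 nm, emission 617 and 671 nm | measure = percent inhibition of core106 dimerization signal | controls = wells lacking GST-core106 and wells with excess unlabelled core106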
ZTA DNA inh: counter-screen for EBNA-1 inhibitors: inhibitors of Epstein-Barr virus ZTA; hit rate 0.15% among 320,000; AID 2234; inhibition, % at 11 µM; ZTA-DNA binding, fluorescence polarization; in the data active = inhibition above about 33%
EBNA-1 inhibitor: blocks EBNA-1 binding to DNA; EBNA-1 DNA binding, fluorescence polarization; inhibition, % at 14.8 µM; hit rate 0.34% among 300,000; AID 1950; in the data active = inhibition above about 28%
NS3 helicase inh: blocks Hepatitis C virus NS3 helicase unwinding | hit rate 0.56% among 290,000 | NS3 helicase DNA unwinding, Cy5 molecular beacon fluorescence | inhibition, % at 10.9 µM;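 active = inhibition above the mean of all tested compounds plus 3 SD, set per campaign, cut at about 35% in these data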;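 note: 0% = DMSO wells and 100% = thioflavine S control wells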
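System: HCV NS3 helicase fragment; control set: DMSO and thioflavine S; technique: Cy5 fluorescence at 0 and 60 min, beacon hairpin quenching; reagent: beacon DNA duplex substrate plus ATP; replicates: singlicate; schedule: 1 h reaction at 25 °C, ATP-initiated; medium: MOPS buffer pH 6.5 with MgCl2, DTT, Tween20, BSA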
PP1 counter: counter-screen for PP5 inhibitors: inhibitors of human PP1-alpha; purified PP1alpha, OMFP fluorescence; inhibition, % at 6.7 µM; hit rate 0.9% among 320,000; AID 2235;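 active = inhibition above the mean inhibition of all tested compounds plus 3 SD, computed separately for each screening campaign, cut at about 15% in these data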
PP1 inh confirm: confirmation of human PP1 phosphatase inhibitors | purified PP1alpha, OMFP substrate fluorescence | hit rate 52% among 1,900 | shares compounds with PP1 counter | inhibition, % at 6.7 µM;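 active = mean PP1 inhibition above a set limit taken from the earlier primary screen, cut at about 15% in these data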
PP5 inh counter: inhibits human PP5 phosphatase in PP1 counter-screen; inhibition, % at 6.7 µM; purified PP5c, OMFP fluorescence; shares compounds with PP1 counter; AID 2360; hit rate 4% among 1,900;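 active = mean PP5 inhibition over triplicate wells above about 9.5% taken from the earlier PP1 screen, limit read from the data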
Target sequence (P53041 whole entry, looked up): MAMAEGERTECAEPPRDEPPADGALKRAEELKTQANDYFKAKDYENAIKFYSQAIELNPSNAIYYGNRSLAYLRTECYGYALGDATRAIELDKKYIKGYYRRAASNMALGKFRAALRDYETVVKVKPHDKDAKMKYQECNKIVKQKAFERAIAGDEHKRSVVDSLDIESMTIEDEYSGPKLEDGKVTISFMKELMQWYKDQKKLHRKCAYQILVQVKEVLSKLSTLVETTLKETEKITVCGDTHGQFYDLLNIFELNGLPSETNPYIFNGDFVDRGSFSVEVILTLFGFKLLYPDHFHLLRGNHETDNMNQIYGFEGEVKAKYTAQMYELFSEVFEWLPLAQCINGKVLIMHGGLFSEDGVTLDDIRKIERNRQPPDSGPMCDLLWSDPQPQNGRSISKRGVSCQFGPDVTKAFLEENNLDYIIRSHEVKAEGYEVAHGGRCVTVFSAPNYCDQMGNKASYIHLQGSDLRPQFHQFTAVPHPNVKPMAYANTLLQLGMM
An asterisk follows results filed as active; / = no result given.

SMILES | HCV core dimer | ZTA DNA inh | EBNA-1 inhibitor | NS3 helicase inh | PP1 counter | PP1 inh confirm | PP5 inh counter
Cc1nc(SC(C)C(=O)NCC2CCCO2)c2cc(-c3ccccc3)sc2n1 (stereo not given) | 11 | 1 | -1 | / | -7 | / | /
COc1cccc(/C=C/C(=O)OCC(=O)c2ccc3c(c2)NC(=O)CO3)c1 | / | 11 | / | / | 33* | 28* | -3
COCCCn1c(=S)[nH]c2sc3c(c2c1=O)CCCC3 | -9 | -6 | 1 | 11 | 1 | / | /
N#CCC(=O)N/N=C/c1ccc(N2N=C(c3ccccc3)CC2c2ccccc2)cc1 (stereo not given) | 11 | 7 | 1 | 21 | 25* | 17* | 0
CC(C)N(C(=O)Cn1c(=O)oc2ccccc21)c1ccccc1 | -7 | 5 | 0 | 0 | 5 | / | /
CC1CCCN(S(=O)(=O)c2ccc(NC(=O)[C@@H]3CCCN3C(=O)c3cccs3)cc2)C1 (stereo not given in full) | / | -15 | / | / | 0 | / | /
CN([C@@H](Cc1ccc(OS(=O)(=O)c2cccc3cnccc23)cc1)C(=O)N1CCN(c2ccccc2)CC1)S(=O)(=O)c1cccc2cnccc12 | 45 | -16 | 14 | -31 | 29* | 20* | 2
CCCCCCC[C@H](N)[C@H](O)C(=O)N(C)[C@@H](CCS(C)=O)C(=O)N[C@@H](Cc1ccc(O)cc1)C(=O)N[C@@H](Cc1ccc(O)cc1)C(=O)O (stereo not given in full) | -19 | -1 | -5 | / | 95* | 95* | 86*
O=C(COC(=O)c1ccc(O)cc1O)NC(=O)NCc1ccccc1 | / | -6 | / | / | -1 | / | /
CCn1c(SCC(=O)c2ccc3c(c2)Cc2ccccc2-3)nnc1-c1ccc(N)cc1 | 20 | -1 | -1 | 3 | 21* | 20* | -3
O=C(CC1CC2CCC1C2)Nc1nc(-c2ccccn2)cs1 (stereo not given) | 13 | 7 | -3 | 10 | 40* | 41* | -3
Cc1ccc(S(=O)(=O)N(C)S(=O)(=O)c2ccc(C#N)cc2)cc1 | -2 | -5 | -1 | 5 | -3 | / | /
Cc1noc(-c2ccc(C(F)(F)F)cc2)c1NC(=O)Nc1ccc(Cl)cc1 | -5 | 0 | 0 | -1 | -3 | / | /
COc1ccc(-c2nn(-c3ccccc3)cc2C2CC(c3cccs3)=NN2C(=O)CCC(=O)O)cc1 (stereo not given) | 18 | -8 | 4 | -1 | 0 | / | /
Cc1ccc(Cn2cc(S(=O)(=O)c3ccc(C(C)C)cc3)c(=O)c3cc4c(cc32)OCO4)cc1 | 10 | -10 | 2 | -3 | 18* | 18* | 5
O=C(NC1CCCCC1)C1CCN(C(=O)c2ccc(Cl)cc2)CC1 | -6 | -8 | -7 | 3 | 1 | / | /
Cc1ccc(C(=O)CSc2nnc(CNc3ccc(C)cc3C)n2Cc2ccco2)cc1 | 18 | 4 | 5 | 23 | 10 | / | /
CCOC(=O)c1cc(-c2ccccc2)nc2c1c(C)nn2-c1ccccn1 | 12 | 5 | 7 | 0 | 31* | 32* | -3
CCCCN(C)S(=O)(=O)c1ccc(C(=O)Nc2nnc(-c3cccs3)o2)cc1 | 12 | -15 | -5 | 13 | 33* | 20* | 0
Cc1cccc(/C=N/NC(=O)c2cc(-c3cccnc3)nc3ccccc23)c1 | -3 | 7 | 7 | 8 | 78* | -2 | -1
CCCCCC(=O)NC(=S)Nc1cccc(-c2nc3ncccc3o2)c1 | 5 | 3 | -9 | -8 | -4 | / | /
Cc1cc(C)nc(SCc2nnc(SCC(=O)Nc3nccs3)n2Cc2ccco2)n1 | 7 | -6 | 6 | 6 | -2 | / | /
COC(=O)c1ccccc1NC(=O)CSc1nc(N)cc(=O)[nH]1 | 9 | 10 | 9 | 6 | 26* | -7 | -7
CCOC(=O)C1(Cc2cccc(OC)c2)CCCN(Cc2cc(OC)c(O)c(OC)c2)C1 (stereo not given) | 3 | -2 | -11 | -7 | 1 | / | /
CCN(C(=O)c1cc2c(s1)-c1ccccc1S(=O)(=O)C2)c1cc(OC)ccc1OC | 13 | 4 | 0 | -18 | 3 | / | /
SMILES | HCV core dimer | ZTA DNA inh | EBNA-1 inhibitor | NS3 helicase inh | PP1 counter | PP1 inh confirm | PP5 inh counter
C#CCOCCOCCOCCNc1nc(N2CCN(C(=O)CCCCCCCCCCNC(=O)[C@@H](CCSC)n3cc(CCO)nn3)CC2)nc(N2CCN(C(=O)CCCCCCCCCCNC(=O)[C@H](CCSC)n3cc(CCO)nn3)CC2)n1 | 13 | -22 | 2 | / | 23* | 4 | 2
O=c1c2ccccc2nc2n1CCC2 | 3 | 0 | -5 | 4 | 52* | 48* | 1
CCOC(=O)Cc1csc(N/N=C\c2ccccc2OC)n1 | 0 | 5 | 8 | -3 | -4 | / | /
Cc1cccc(Nc2nnc(SCC(=O)c3ccc(Br)s3)s2)c1C | -5 | 16 | 8 | 8 | 21* | 21* | 7
Cc1cc(/C=N/NC(N)=S)c(C)n1-c1ccc(Cl)cc1 | 14 | 4 | 6 | -12 | 0 | / | /
CCN(CC)C(=O)COC(=O)c1cc(-c2ccc(OC)cc2)nc2ccccc12 | 6 | -2 | 5 | -10 | 1 | / | /
Cc1cnc(NC(=O)CSc2nnc3ncccn23)s1 | 2 | 10 | 11 | 18 | 22* | -4 | -6
COC(=O)c1cc([N+](=O)[O-])c(-n2cncn2)c([N+](=O)[O-])c1 | / | / | / | 12 | / | / | /
CCOC(=O)N1CCC(NC(=O)c2ccc(CS(=O)c3cccc(Cl)c3)o2)CC1 (stereo not given) | -15 | -13 | 3 | 1 | 1 | / | /
O=C(CN(Cc1ccccc1)S(=O)(=O)c1ccc(Br)cc1)NCC1CCCO1 (stereo not given) | 2 | 9 | 11 | -6 | 3 | / | /
CC(C)CCN1C(=O)C2(OCCCO2)c2cc(Cl)ccc21 | -7 | 2 | -14 | -5 | 2 | / | /
CC[C@@H](C)[C@H](CNC)NC[C@@H](Cc1cccc2ccccc12)NCCc1cccc(C(F)(F)F)c1 | -30 | -19 | 2 | -94 | 25* | -11 | 4
Cc1ccc2[nH]c(C)c(CCNC(=O)c3c(N)no[n+]3[O-])c2c1 | -4 | -19 | 16 | -7 | 1 | / | /
CCSc1nc(-c2ccccc2)c(C#N)c(=O)[nH]1 | 0 | 3 | -1 | 15 | 9 | / | /
COc1ccc2sc(N(CCCN(C)C)C(=O)c3ccc(S(=O)(=O)N4CCCc5ccccc54)cc3)nc2c1 | -7 | -17 | -16 | / | 10 | / | /
COc1ccc(S(=O)(=O)c2c(N)n(Cc3ccco3)c3nc4ccccc4nc23)cc1 | 72* | 12 | 1 | 35 | 19* | 10 | 0
Cc1cc(C)nc(SCc2ccc(C(=O)N/N=C/c3cccc(O)c3O)cc2)n1 | 13 | 0 | 4 | 31 | 25* | 28* | 0

Screens as filed in PubChem.
